In ChEMBL document CHEMBL4513216, “Probing the Open Global Health Chemical Diversity Library for Multistage-Active Starting Points for Next-Generation Antimalarials” (ACS Infect Dis, 2020):

Assay: Toxicity liver stage against HepG2, at 10uM
Type: cell-based
Parameters: test concentration 10 uM, cell line HepG2-A16-CD81EGFP
Settings: human, HepG2-A16-CD81EGFP cells; read-out: INHIBITION
How it was run: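 Uninfected HepG2-A16-CD81EGFP cells, 3 × 10^3 per well, 1536-well, plated on prespotted compound at 10 μM final, parasite-free screening media added to match infected plates; puromycin 10 μM positive, DMSO 0.5% negative; run in parallel with 48 h PbLuc assay at 37 °C, 5% CO2; viability by CellTiter-Glo luminescence, normalized to controls.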

Row | SMILES | cytotoxicity at 10 µM
1 | CCN(CC)C1(Cc2cc(COC)on2)COC1 | -2.45%
2 | Cc1nc(-c2ccc(S(=O)(=O)N3CCCCC3)cc2)co1 | -2.5%
3 | Nc1cccnc1N1CCC(c2ccccc2)CC1 | -5.2%
4 | O=C(CC1NC(N2CCc3ccccc32)=NC1=O)Nc1ccccc1 (configuration not stated) | -1.3%
5 | COC1(CNC(=O)c2ccsc2)CCSC1 (configuration not stated) | -3.09%
6 | Cc1cc(C(=O)N2CC[C@@H]3CN(CCC(C)C)S(=O)(=O)[C@@H]3CC2)no1 | 1.58%
7 | CN(C)CCOCC1CN(C(=O)c2cscn2)Cc2ccnn2C1 (configuration not stated) | 3.65%
8 | O=C(NCC1CC1)C1CN(C(=O)c2ccnnc2)CC12CCOCC2 (configuration not stated) | 8.21%
9 | Cn1cc(NC(=O)Cn2cc(-c3ccccc3)ncc2=O)cn1 | -3.43%
10 | CC(=O)Nc1ncc(S(=O)(=O)Nc2ccc(F)cc2F)s1 | 11.1%
11 | O=C(NCc1ccccc1)c1nnc2ccc(N3CCOCC3)cc2n1 | 11.2%
12 | CCCn1cc(CN2CCOCC2c2[nH]ncc2C)cn1 (configuration not stated) | 0.325%
13 | CCC1CCCCN1C(=O)Cn1nc(-c2ccc(C)s2)cc(N)c1=O (configuration not stated) | 2.64%
14 | CC(C)N1CC(C(=O)NCc2ccc(S(=O)(=O)N(C)C)cc2)CC1=O (configuration not stated) | 4.44%
15 | CCN(CC)c1ncc2c(O)nc(C3CCNCC3)cc2n1 | 14.7%
16 | COc1ccccc1NC(=O)C1(c2ccccc2)CCOCC1 | 7.59%
17 | COCC(=O)N1CCN(C)C(=O)C(Cc2ccc(-c3cccs3)cc2)C1 (configuration not stated) | 1.74%
18 | CC(=O)N1Cc2ccccc2OC2(CCN(C(=O)C3CCOC3)CC2)C1 (configuration not stated) | 0.146%
19 | O=C(Cc1cccc(O)c1)N1CCCC(O)(CN2CCOCC2)CC1 (configuration not stated) | -3.28%
20 | CNC(=O)c1cn[nH]c1C1CCN(Cc2cccc(C)c2OC)C1 (configuration not stated) | -23.6%
21 | Cc1ccnc(C2(C)CCCN2C(=O)c2cnccn2)n1 (configuration not stated) | -34%
22 | Cc1cc(C2CCCCCN2Cc2cn(C)nc2C)no1 (configuration not stated) | -20.4%
23 | Nc1cc(-c2cccs2)nn(CC(=O)NCC2CCCCC2)c1=O | -3.09%

Row | SMILES | cytotoxicity at 10 µM
24 | Fc1ccc(CN2CCCC(c3nccnc3-n3ccnc3)C2)cc1 (configuration not stated) | -20.4%
25 | Cn1cccc1CN1CCc2c(nc(-c3ccccn3)[nH]c2=O)C1 | -10%
26 | CC(C)(C)c1cc(NC(=O)CN(Cc2ccco2)Cc2cccs2)on1 | 11.2%
27 | Cc1noc(CNC(=O)NCC2(C)CCCc3ccccc32)n1 (configuration not stated) | -1.17%
28 | Cc1cc(C)n(CCCNC(=O)C2CCCO2)n1 (configuration not stated) | -11.5%
29 | CCOCCN1CCN(CC(=O)NC2(C#N)CCCC2)CC1CC (configuration not stated) | 7.73%
30 | Cc1nc(C)c(C(=O)N2CCc3c(C)cccc32)o1 | -2.28%
31 | Cc1noc(C)c1CNC(=O)Nc1ccc(N2CCOC(C)C2)cc1 (configuration not stated) | -2.35%
32 | CCOc1cc(CNC(=O)CNC(=O)CC2CCCCC2)ccn1 | 6.81%
33 | CN(C)c1ccc(C(=O)Nc2ccn(CCc3ccncc3)n2)cc1 | -4.59%
34 | CC(C)c1cnc(CN2CCCC(c3ccn[nH]3)C2)o1 (configuration not stated) | -4.01%
35 | CS(=O)(=O)CCSC1CCN(c2ccccc2F)C1=O (configuration not stated) | -7.68%
36 | CN(C(=O)c1ccc(Cl)c(S(C)(=O)=O)c1)c1ccccc1 | -1.47%
37 | COCCn1cc(C(=O)N2CCCC2c2cnn(C)c2)ccc1=O (configuration not stated) | 5.92%
38 | CCCN(C)C(=O)c1cc(Br)cc(S(=O)(=O)N2CCOCC2)c1F | 6.83%
39 | COc1ccc(C(C)NC(=O)NCCc2ccc(C)nc2)c(OC)c1 (configuration not stated) | -1.74%
40 | CC(C)OC(=O)CCNC(=O)Nc1cccc2ncccc12 | 1.03%
41 | CC(=O)N1CCC(NC(=O)Cc2csc(C(C)(C)C)n2)CC1 | -8.41%
42 | NC(=O)NC(=O)CCSCc1coc(-c2cccc(Cl)c2)n1 | -1.23%
43 | Cc1ccc2c(c1)C(NCc1nccn1Cc1ccccc1)CCCO2 (configuration not stated) | 1.26%
44 | Cc1nc(CNC(C(=O)N2CCOCC2)C(C)C)oc1C (configuration not stated) | -4.34%
45 | O=C(Nc1ccc(=O)n(Cc2ccccc2Cl)c1)C1CC1 | -6.57%
46 | CCCOc1ccc(Cl)cc1C(=O)N1CCC(n2cncn2)CC1 | 2.93%

Row | SMILES | cytotoxicity at 10 µM
47 | COc1ccccc1N1CCC(CNS(=O)(=O)c2cccs2)C1 (configuration not stated) | 5.66%
48 | CCC(O)CN1CCN(C(=O)Cc2c(C)nc(C)[nH]c2=O)CC1 (configuration not stated) | -19.3%
49 | c1ccc(C2CN(CCc3ccncc3)CCO2)cc1 (configuration not stated) | -8.85%
50 | Cc1csc(C(C)(C)NCC(=O)N2CCCC(C(F)(F)F)C2)n1 (configuration not stated) | 6.32%
51 | Cc1c(C(C)NC(=O)Nc2ccc(F)c(F)c2)cnn1C (configuration not stated) | -46.8%
52 | CCC(O)CN1CCN(C(=O)c2ccnc(N(C)C)c2)CC1 (configuration not stated) | -7.87%
53 | Cn1cnc(-c2nc(C(=O)NC3CC3)c3ccccn23)c1 | -114%
54 | Cc1cc(NC(C)c2nnn[nH]2)n2nc(C)c(C)c2n1 (configuration not stated) | 9.4%
55 | Cn1nccc1NC(=O)c1cccc(CN2C[C@H]3CC[C@@H](C2)N3)c1 | 6.56%
56 | CNCC(=O)N1CCCC1c1nc(C(C)C)no1 (configuration not stated) | 0.983%
57 | CCN(CCN1CCCCCC1)C(=O)COc1cccnc1 | 12.6%
58 | CCCN1CCC(CC(=O)N(C)C(C)c2cncs2)CC1 (configuration not stated) | 2.62%
59 | CCCc1cc(C(=O)N(Cc2cccnc2)Cc2cccnc2)[nH]n1 | -5.79%
60 | CC(C)c1nnsc1CNC(=O)C1CCN(C(C)C)CC1 | -8.05%
61 | CC1(C)CC(CN2CCC3(CCC(=O)N(C4CCC4)C3)CC2)CCO1 (configuration not stated) | 0.986%
62 | Cc1cccnc1CNC(=O)CC1C(=O)NCCN1CC(C)(C)C (configuration not stated) | 5.48%
63 | CN(C)C(C(=O)NCC1(N(C)C)CCOCC1)c1ccccc1F (configuration not stated) | 2.2%
64 | CCn1nc(C)cc1C(=O)NCc1nc(C)cc(C)n1 | -0.745%
65 | COc1nccnc1N1CCN(Cc2cccc(C)c2)C(=O)C1 | -0.408%
66 | Cc1ncc(C(=O)N2CCCCC2c2nc3cc(F)ccc3[nH]2)c(O)n1 (configuration not stated) | -0.305%
67 | Cn1ccnc1C1CCCN(C(=O)c2ccc3nccnc3c2)C1 (configuration not stated) | 19.7%
68 | Cc1noc(C2CCCCN2C(=O)C2CCN(C(C)C)CC2)n1 (configuration not stated) | -4.62%
69 | O=C1NCC2(CCCN(C(=O)c3c[nH]nc3-c3cccs3)C2)O1 (configuration not stated) | 8.32%

Row | SMILES | cytotoxicity at 10 µM
70 | O=C(CCCN1CCCCC1)NC(C(=O)O)c1ccc(Cl)cc1 (configuration not stated) | -2.33%
71 | CCn1ncc(C(=O)N2CCCN(CCCc3ccccc3)CC2)c1C | -2.62%
72 | CC1(c2ccccc2)CCCN(Cc2nnc(-c3cccnc3)o2)C1 (configuration not stated) | -6.64%
73 | CC(C)n1cnnc1CN(C)CC1CCOC1 (configuration not stated) | 11.3%
74 | CN(C(=O)CSc1ccccn1)C1CCCN(CCc2ccccc2)C1 (configuration not stated) | -4.46%
75 | Clc1cc(N2CCN(C3CCOCC3)CC2)nc2[nH]ccc12 | -3.96%
76 | COCc1ccc(C(=O)N2CCCN(c3ccc(F)cc3)CC2)s1 | -8.92%
77 | Cc1oc(-c2ccc(F)cc2)nc1CN1CCOCS1(=O)=O | 4.57%
78 | COCCc1noc(CN2CCCC2c2c(C)nn(C)c2Cl)n1 (configuration not stated) | -7.71%
79 | COc1ccc(-n2ccc(C(=O)NCCn3ccnc3)n2)cc1 | -7.2%
80 | Cc1nccn1-c1cc(CNC(=O)CCS(=O)(=O)C2CCCC2)ccn1 | -1.71%
81 | CCc1cnc(CN(C(C)=O)C2CCN(CC3(O)CCCCC3)C2)o1 (configuration not stated) | 0.195%
82 | COCCN1CCC(CNC(=O)C2(c3ccccc3)CCOCC2)C1 (configuration not stated) | -5.87%
83 | Cc1cnn(CCC(=O)NC2CCc3nc(C)cn3C2)c1 (configuration not stated) | 0.132%
84 | Cn1cc(NC(=O)N2CCC2c2ccccc2)ccc1=O (configuration not stated) | -9.57%
85 | CCc1noc(CN2CCC(C(=O)Nc3cnn(CC)c3)CC2)n1 | 3.43%
86 | Cc1cnn(CCC(=O)N2CCN(c3ccc(C#N)cn3)CC2)c1 | -0.417%
87 | Cc1ccc(OCC(=O)NS(=O)(=O)c2c(C)noc2C)cc1C | -1.96%
88 | Cc1cc(C)c(CNC(=O)N(C)CC2CCCCO2)c(=O)[nH]1 (configuration not stated) | -8.93%
89 | COC1CCN(C(=O)Cc2csc(-c3ncccn3)n2)CC1 | -12.6%
90 | COc1cccc(C2CCCN2Cc2nc3c(cnn3C)c(=O)[nH]2)c1 (configuration not stated) | -4.35%
91 | COc1c(C)cnc(CN2CCCCC2Cn2nc(C)nc2C)c1C (configuration not stated) | -0.627%
92 | CNC(=O)CS(=O)(=O)Cc1cc(Cl)c2c(c1)OCCCO2 | -5.61%

Row | SMILES | cytotoxicity at 10 µM
93 | Cc1cnc(CN(C)C2CCN(Cc3nc4ccccc4n3C)C2)o1 (configuration not stated) | 2.57%
94 | Cc1cc(OCC(=O)N2CCCC(c3noc(C)n3)C2)no1 (configuration not stated) | -0.0722%
95 | CC(Cn1cccn1)NC(=O)Cc1cccs1 (configuration not stated) | 4.93%
96 | CCN1CCC(NC(=O)CN2CCCC2Cn2cncn2)CC1 (configuration not stated) | 6.54%
97 | Cc1nc2c(c(C)c1CC(=O)NCc1cccc(C#N)c1)c(=O)[nH]n2C | -0.722%
98 | Cn1cnnc1C1CCCN(C(=O)c2cnc3ccccc3n2)C1 (configuration not stated) | 0.577%
99 | Cc1ccc(-c2cc(C3CCNCC3)nc(C)n2)cc1 | 9.63%
100 | CCn1ccc2ccnc(CC3CN(C(=O)Cn4ccnc4C)C3)c21 | -5.87%
101 | N#Cc1cnc2ccccc2c1N1CCN(CCC(=O)O)CC1 | -1.28%
102 | c1cc2c(cc1CN1CC[C@H]3[C@H]1CCN3CC1CC1)OCO2 | 1.67%
103 | Cc1nc(CNCC2Cn3nncc3CO2)cs1 (configuration not stated) | -93.2%
104 | COCc1cncc2c1CCN(C(=O)c1ccc(C#N)cc1)C2 | -106%
105 | Cn1cccc1C(=O)N1C[C@H]2CN(Cc3cccc(F)c3)C[C@H]2C1 | -1.1%
106 | O=C(NCC1CC1)C1CCC2(CCN(C(=O)c3cccnc3)CC2)O1 (configuration not stated) | 3.59%
107 | CN1CC[C@@H]2OC[C@H](C(=O)N(C)Cc3ccccn3)C[C@@H]2C1 | -98%
108 | CC[C@@H]1N(Cc2ccco2)CCC[C@]12CCC(=O)N2C | -0.00736%
109 | Cc1ccc(CN2CCc3[nH]nc(C(=O)N(C)C)c3C2)o1 | 0.081%
110 | CC(C)NC(=O)N1CCN(CCn2cccn2)c2ncccc2C1 | -100%
111 | Cc1ccc(CN2CC[C@H]3OCC[C@@H](C(=O)NCC4CC4)[C@@H]3C2)s1 | -0.53%
112 | Cc1cc(CN2CC[C@H]3OCC[C@@]3(C(=O)NC(C)C)C2)no1 | 5.86%
